In the library only some 3.1% were active in any assay of this set; here they are far more common.
Calb FLC – C. albicans growth inhibition with fluconazole, primary screen, CaCi-2 strain, Alamar Blue fluorescence. 300,000 compounds, 0.57% hits. growth inhibition, % (test concentration not listed). C. albicans CaCi-2 (fluconazole-resistant clinical isolate) + fluconazole, 48 h;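 active means growth inhibition above about 58% in most replicates, limit read from the data, passing the limit was not always enough; inconclusive means exactly half the replicates above a set limit; inactive means most replicates below a set limit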;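 further: all wells also contain fluconazole at 8 µg/ml as a sub-toxic cotreatment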
Beta apoptosis – inhibitors of cytokine-induced beta cell apoptosis, primary screen, luminescence | INS-1E cytokine-induced death, ATP luminescence, 48 h; percent of positive-control rescue, neutral wells zero | 300,000 compounds, 0.8% hits | protection from apoptosis, % (test concentration not listed);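 active means Every replicate reaches about 75%, or at least half do and their mean reaches it too, limit read from the data; inconclusive means At least half of replicates reach the limit but their mean does not; inactive means Under half of replicates reach the limit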;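 further: higher means more ATP so stronger rescue from cytokine killing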
HIF act – HIF pathway transcriptional activators, primary screen, cell-based, U2OS HRE-luciferase, luminescence; AID 1910, 2009; U2OS HRE-luciferase reporter; normalized: DMSO 0%, desferrioxamine 100%; activation, % at 7.5 µM (by protocol); 300,000 compounds, 0.32% hits;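 active means mean activation of at least 10% of the iron chelator positive control signal, with at least half of replicates also reaching 10%; inconclusive means mean and replicate majority disagree about reaching 10%; inactive means mean and most replicates under 10%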
T cruzi repl – inhibitors of intracellular T. cruzi growth, primary screen, luminescence, NIH3T3 host cells; T. cruzi beta-gal in NIH3T3, 90 h; inhibition, % (test concentration not listed); 300,000 compounds, 1.4% hits; AID 1885, 2009;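 active means mean inhibition across valid replicates above about 55%, limit read from the data; inconclusive means mean below that limit but half or more replicates reach it; inactive means mean below it, under half of replicates reach it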;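 further: signal also drops with host cell toxicity which is not excluded here; higher percent means less beta-gal luminescence so fewer parasites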
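Read-out: Parasite load inhibition, % | Test system: Mouse NIH/3T3 fibroblasts infected with β-gal-expressing T. cruzi Tulahuen C4 | Amount: 5,000 cells/well | Medium: DMEM, 2% fetal bovine serum | Signal: GalScreen β-gal luminescence, detergent lysis, 60 min | Timing: 3 h attach, ≥90 h co-culture | Also added: Tulahuen C4 trypomastigotes, 5000/well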
PolyA inh – polyadenylation inhibitors in yeast reporter cells, primary screen, luminescence, S. cerevisiae; S. cerevisiae SKY197-pL101 polyadenylation reporter, beta-gal luminescence; efflux-impaired pdr1/pdr3 knockout yeast; score 100 = 6 SD above DMSO; 300,000 compounds, 0.02% hits; AID 1875, 2009; activity score, % at 12 µM;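 active means lowest replicate activity score at least 50, where 100 means six control SD above control mean; inconclusive means lowest score under 50 but half or more replicates reach 50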;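 further: yeast exposed to compound for 9 h at 30 °C; higher score means more reporter readthrough which indicates perturbed polyadenylation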
CSC inhib – cancer stem cell viability inhibitors, primary screen, luminescence; cancer stem cell-like cells viability; 300,000 compounds, 1.1% hits; inhibition, % at 7.5 µM; in the data active means inhibition above about 75%; inconclusive means no clear call, values can overlap the other calls; tested in HMLE shEcad cells
Of the large screens only hits and unclear results are named; the others gave an inactive call.

CCCCn1c(N)c(N(CC(C)C)C(=O)C2CCCO2)c(=O)[nH]c1=O (stereo unspecified)	none
COc1cc2c(cc1NC(=O)C(C)Sc1ccc(NC(C)=O)cc1)oc1ccccc12 (stereo unspecified)	none
Cc1ccc(S(=O)(=O)NC(=O)c2ccc(-c3ccc(-c4ccccc4)cc3)o2)c(C)c1	CSC inhib 81.7
CCCn1cc(CN2CCC(n3nccc3NC(=O)c3ccc4c(c3)OCO4)CC2)c(C)n1	none (no result: CSC inhib)
Nc1ccc(-c2nc(-c3ccccc3)nc3ccccc23)cc1	none
Clc1cccc(Cl)c1CNCCCSc1ncccn1	none
COc1ccc(S(=O)(=O)Nc2cc(C(C)C)c(O)cc2C)cc1	none
N=C1SCC(=O)N1c1ncc(Cc2ccc(F)cc2)s1	none
N/C(Cc1ccc(Cl)c(Cl)c1)=N\OC(=O)c1cccs1	Calb FLC 101.4
COc1ccc(C2=NCC(CSc3nnc(-c4ccc5c(c4)OCO5)o3)S2)cc1 (stereo unspecified)	T cruzi repl 57
CC1=CC(=C(C#N)c2nc3ccccc3s2)C=C(C)N1c1ccc(F)cc1	none
C=CCc1cc(Cl)ccc1OCCOCCNC(C)CC (stereo unspecified)	CSC inhib 131
O=C(Cc1ccc(N2CCNC2=O)cc1)N1CCCC(Nc2cccc(F)c2)C1 (stereo unspecified)	none
CCCCCCCC(=O)NNC(=O)c1ccc([N+](=O)[O-])cc1	none
Oc1nc(Nc2ccccc2)sc1/C=C1\C=Nc2ccccc21	Calb FLC 91, CSC inhib inconclusive
c1ccc(C2Nc3ccccc3C3OCCCC23)cc1 (stereo unspecified)	none
Nc1c(-c2ccccc2)c(CSc2nc3ccccc3[nH]2)nn1-c1cccc(Cl)c1	T cruzi repl 65.9
O/N=C/c1ccc2cccc(OCc3ccccc3)c2n1	none
COc1cc(C2C(C#N)=C(N)Oc3cc(C)n(CC4CCCO4)c(=O)c32)cc2c1OCO2 (stereo unspecified)	none (no result: Beta apoptosis, CSC inhib)
Cc1ccc2nc(/C(C#N)=C\c3ccc(N4CCCCC4)c([N+](=O)[O-])c3)[nH]c2c1	T cruzi repl 72.4
O=C(Nc1cccc(-c2cn3ccccc3n2)c1)C1CC1	HIF act 37
Cn1cnnc1SCCNS(=O)(=O)c1cccc([N+](=O)[O-])c1	none (no result: Beta apoptosis)
COc1cc(C(=O)NCCCN(C)C)ccc1OCC(=O)Nc1cccc(C(F)(F)F)c1	T cruzi repl 57.3 (no result: Beta apoptosis)
COc1ccc(OC)c(CNC(=O)C2CCCN(S(=O)(=O)N3CCC(C)CC3)C2)c1 (stereo unspecified)	HIF act 25
Nc1ccccc1-c1nc2ccccc2[nH]c1=O	none
CCN(Cc1ccccc1)c1ccc(/C=N/N=C(N)N)cc1	T cruzi repl inconclusive, CSC inhib 102.5 (no result: Beta apoptosis)
O=C(O)C[C@H](O)C[C@H](O)/C=C/c1c(C2CC2)nc2ccccc2c1-c1ccc(F)cc1	Calb FLC 102.9 (no result: Beta apoptosis, CSC inhib)
Cc1cc(C)nc(NC(=O)c2ccc(COc3ccccc3Cl)cc2)c1	CSC inhib 98.5
CCOC(=O)C1CCCN(c2cc(C)nc3cc(-c4ccc(F)cc4)nn23)C1 (stereo unspecified)	Calb FLC 104
CN(c1cccc(Cl)c1)S(=O)(=O)c1cccc(C(=O)Nc2nc3ccccc3[nH]2)c1	HIF act active
CCOc1ccc(NC(=O)CSc2nnc(Cn3cnc4ccccc43)n2C)cc1	HIF act 20
CCCCOc1ccccc1/C=N/NC(=O)CC#N	none
CN(C)C1CCN(Cc2cc(COCc3ccccc3)c3cccnc3c2O)C1 (stereo unspecified)	Beta apoptosis 77 (no result: Calb FLC, HIF act, T cruzi repl, PolyA inh, CSC inhib)
